The whole screen tested about 200,000 compounds, of which fewer than 10 were called active. A selection follows. Unmarked numbers belong to inactive results.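 The calls were made as follows: active = activation factor at least 2 at 20 µM; inactive = the rest.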

Chain of Alkaline phosphatase, tissue-nonspecific isozyme (Homo sapiens) (P05186 whole entry, looked up): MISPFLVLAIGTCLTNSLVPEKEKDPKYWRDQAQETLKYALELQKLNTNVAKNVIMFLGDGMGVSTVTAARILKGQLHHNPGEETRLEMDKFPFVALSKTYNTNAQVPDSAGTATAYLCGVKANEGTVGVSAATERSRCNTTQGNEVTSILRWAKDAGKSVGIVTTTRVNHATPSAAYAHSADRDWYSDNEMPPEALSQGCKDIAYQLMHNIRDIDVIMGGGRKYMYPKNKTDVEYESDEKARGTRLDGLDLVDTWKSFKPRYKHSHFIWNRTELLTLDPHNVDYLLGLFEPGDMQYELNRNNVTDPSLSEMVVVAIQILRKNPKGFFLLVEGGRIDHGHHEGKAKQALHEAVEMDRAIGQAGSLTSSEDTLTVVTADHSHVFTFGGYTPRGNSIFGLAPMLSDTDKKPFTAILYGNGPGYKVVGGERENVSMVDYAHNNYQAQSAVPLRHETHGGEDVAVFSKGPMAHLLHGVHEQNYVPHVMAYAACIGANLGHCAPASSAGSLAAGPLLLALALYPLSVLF

In the test the target is Alkaline phosphatase, tissue-nonspecific isozyme (Homo sapiens) (UniProt P05186). Kind of test: TNAP activators at high phosphate acceptor level, primary screen, biochemical, luminescence, uHTS (AID 1136). As to conditions: purified TNAP, CDP-star luminescence, 1 M DEA, 30 min; at 20 µM; stronger effect = higher value; 0 = EDTA background, 1 = DMSO-only activity. The method in brief:
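Measured by: Luminescent substrate turnover signal | Test system: Human TNAP | Input: TNAP 1/800 final | Dosing: 20 µM single point | Schedule: 30 min, room temperature | Controls: EDTA wells as negative control, DMSO wells as positive control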
For `CCN(CC)CCNC(=O)c1ccc(NS(=O)(=O)c2ccc3c(c2)OCCO3)cc1`, the activation factor was 1.
Turning to `COCCCNC(=O)Cn1c(=O)n(Cc2ccccc2Cl)c(=O)c2cc(OC)c(OC)cc21`, the activation factor is 1.
For the compound `Cc1cc(SCC(=O)NCCN2C(=O)CSC2=O)nc2ccccc12`, the activation factor was 1.
Then `CN(C)S(=O)(=O)c1ccc2oc(SCC(=O)Nc3ccccc3F)nc2c1`, with 1.
As for `CCCc1nc2c([nH]1)C(c1cccnc1)C(C#N)=C(N)O2` (stereo not drawn), the activation factor was 1.
Regarding `CCCNS(=O)(=O)c1ccc(CCC(=O)N2CCCC2)cc1`, the activation factor was 1.1.
The figure for `Cc1nc([N+](=O)[O-])nn1C12CC3CC(CC(Br)(C3)C1)C2` is 1; for `CCNC(=O)CC1C(=O)N(c2ccc(OC)cc2)C(=S)N1CCc1ccncc1` (stereo not drawn) it is 1.
For the compound `Cc1cc(C)n(-c2ccc(C(=O)O)cc2[N+](=O)[O-])n1`, the activation factor is 1.
The figure for `Cc1ccc(CN2CCC(N3CCC(C(=O)NCC4CCCO4)CC3)CC2)o1` (stereo not drawn) is 1; for `Cc1ccc(S(=O)(=O)CCC(=O)OCc2ccccc2)cc1` it is 1.
Then `CC(=O)Nc1ccc(/C=N/NC(=O)c2cccs2)cc1`, with 1; and `Cc1ccc(S(=O)(=O)NNC(=O)Nc2cccc3ccccc23)cc1`, with 1.
Then `O=C(CC(=O)N/N=C\c1cccc(Cl)c1Cl)NCc1ccccc1`, with 1.
Take `CN1CCN(CC(=O)Nc2cccc([N+](=O)[O-])c2)CC1`: the activation factor is 1.
The figure for `CCCc1c(C)nc2c(Br)cccc2c1Cl` is 1.
Consider `COc1ccc(-c2[nH]ncc2CN(C)Cc2cccnc2)c(F)c1`, for which the activation factor was 1.
Then `O=C(CSCC(=O)Nc1cccc([N+](=O)[O-])c1)Nc1ccccc1`, with 1; and `COc1ccc(C(=O)Nc2ccc(NC(=O)C(C)C)nc2)cc1`, with 1.1; and `O=C(NCc1cccnc1)c1cccc(-c2cc3ccccc3oc2=O)c1`, with 1.1.
Consider `N=C1C(c2nc3ccccc3[nH]2)=C(O)CN1NC(=O)c1c[nH]c2ccccc12`, for which the activation factor is 1.1.
As to `CCN(CC)C(=O)Oc1ccc(OC(=O)N(CC)CC)cc1`, the activation factor was 1.1.
Then `Cc1ccccc1CC1(CO)CCCN(Cc2ccc3c(c2)OCCO3)C1` (stereo not drawn), with 1.1.
For `CN(C)c1ccc(/C=N\S(=O)(=O)c2ccccc2)cc1`, the activation factor is 1.
Regarding `Cc1ccc(S(=O)(=O)N(CC(=O)NN=C2CCN(C)CC2)c2ccc(F)cc2)cc1`, the activation factor was 1.
Then `CN(C)/C=C(/C(=O)c1ccccc1)S(=O)(=O)c1ccc(Cl)cc1`, with 1; and `O=C(CCl)NNc1cccc(Cl)n1`, with 1; and `O=C(CC12CC3CC(CC(C3)C1)C2)NCc1ccco1`, with 1.
Then `COC(=O)c1cc(NC(=O)Cc2ccccc2[N+](=O)[O-])ccc1Cl`, with 1; and `Cc1ccc(C(=O)NC(=S)Nc2ccc(N3CCOCC3)cc2)cc1`, with 1.
The figure for `Cc1ccc(NC(=O)c2csc3c2CCCC3)cc1` is 1.
For `Cc1cccc(N2CCN(c3ccc(C(N)=O)cc3[N+](=O)[O-])CC2)c1C`, the activation factor was 1.
The figure for `CCC(C)(C)C1CCC(=NNC(=O)c2ccc(Br)o2)CC1` (stereo not drawn) is 1.1.
As to `CCOc1ccc(C(=O)Nc2nccs2)cc1[N+](=O)[O-]`, the activation factor was 1.
For `CCc1ccc(CN(C)Cc2nc(Cc3ccccc3)no2)nc1`, the activation factor was 1.1.
The figure for `C/C(=N/NC(=O)CCc1ccccc1)c1ccco1` is 1; for `O=C(Oc1cccc(O)c1)C1CCCCC1` it is 1.
Then `COCC(C)NC(=O)COc1nncc2ccccc12` (stereo not drawn), with 1.1.
Take `O=C(Cc1c(F)cccc1Cl)Nc1ccc(-n2cnnn2)cc1`: the activation factor is 1.
The figure for `CN(C)S(=O)(=O)c1cccc(NC(=O)COC(=O)c2cc(=O)[nH]c(=O)[nH]2)c1` is 1; for `Cc1ccnc(NC(=O)c2ccco2)n1` it is 1.
Regarding `O=S(=O)(/N=C(/Nc1ccccc1)c1ccccc1)c1cccs1`, the activation factor is 1.
For `CC(=O)c1ccc(NC(=O)c2ccc3c(Cl)c4c(nc3c2)CCCC4)cc1`, the activation factor was 1.
Then `COC(=O)c1ccc(-n2cnc3ccccc32)nc1`, with 1; and `Cc1c(NC(=S)NC(=O)CCc2ccccc2)c(=O)n(-c2ccccc2)n1C`, with 1.1; and `CC(CC(=O)N1CCN(c2ccccc2)CC1)c1ccccc1` (stereo not drawn), with 1.
The figure for `COC(=O)COc1cccc2c(=O)n(CC(=O)NCCc3ccc(OC)c(OC)c3)ccc12` is 1; for `O=C(CS(=O)(=O)c1ccccc1)Nc1ccc(S(=O)(=O)Nc2ccccn2)cc1` it is 1; for `CCN(c1ccc(NC(=O)COC(=O)CCc2nc3ccccc3n2-c2ccccc2)cc1)C(C)C` it is 1.
As for `O=C(CCNC(=O)c1ccc([N+](=O)[O-])cc1)Nc1ccccc1N1CCOCC1`, the activation factor is 1.
As for `C=C(C)C1CC=C(C)/C(=N/NC(=O)CCCNc2cccc(C)c2)C1` (stereo not drawn), the activation factor is 1.
For the compound `COc1ccc(N2C(=O)CC(Nc3ccc(F)cc3)C2=O)c([N+](=O)[O-])c1` (stereo not drawn), the activation factor was 1.
Then `COc1ccc(C(=O)Nc2c(Cl)cc(Cl)cc2C(=O)N2CCC(C)CC2)cc1`, with 1; and `CC(=O)N1C(C)c2ccccc2C(C)(C)CC12CCCCC2` (stereo not drawn), with 1.
Turning to `CCN(CCO)C(=S)Nc1cc(C(=O)OC)ccc1C(=O)OC`, the activation factor is 1.
Then `CCN(CC)C(=O)C(=O)c1cn(CC(=O)NCc2ccc3c(c2)OCO3)c2ccccc12`, with 1; and `CCCCN(CC)CCCNC(=O)c1ccc(CSc2nc3ccncc3[nH]2)cc1`, with 1.
As to `COc1ccc(C(=O)C[n+]2ccc(C)cc2)cc1`, the activation factor was 1.1.
The figure for `CC1(c2cccc([N+](=O)[O-])c2)CC(C)(C)N(C(=O)c2ccccc2)c2ccccc21` (stereo not drawn) is 1.
Then `CCOC(=O)c1ccccc1NC(=O)CSc1nc2ccccc2c(=O)[nH]1`, with 1.
For `CCC1S/C(=N/N=C/c2ccco2)NC1=O` (stereo not drawn), the activation factor is 1.
Then `Cc1ccc(S(=O)(=O)N2CCN(C(=O)c3cccs3)CC2)cc1`, with 1; and `O=C(/C=C/c1ccc([N+](=O)[O-])cc1)NCCSCc1ccco1`, with 1.

The record behind these values is PubChem BioAssay AID1136 (Sanford-Burnham Center for Chemical Genomics, 2008).
